Reference: ChEMBL document CHEMBL4049418, “6-OH-Phenanthroquinolizidine Alkaloid and Its Derivatives Exert Potent Anticancer Activity by Delaying S Phase Progression” (J Med Chem, 2017)
Active and inactive are the calls of the source. The calls are words filed in the database; no cut-off is given here.

What was measured:
Bel-7402 [1] = assay: Inhibition of colony formation in human Bel7402 cells at 0.01 to 10 uM after 24 hrs by SRB staining-based plate colony formation assay; assay type: functional, cell-based
How it was run: (§1)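 BEL-7402 cells seeded at 200 per well, treated in triplicate 24 h, washed twice with PBS, then grown 12 days in fresh medium; colonies stained with SRB and those ≥1 mm diameter counted; three independent experiments, mean ± SD.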

Bel-7402 [2] = assay: Induction of apoptosis in human Bel7402 cells assessed as early apoptotic cells at 10 uM after 72 hrs by Annexin V/propidium iodide staining based flow cytometric analysis (reference value: 3.66%); assay type: functional
How it was run: (§2)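 BEL-7402 cells (3 × 10⁵ per well, 6-well plates) exposed for 72 h. Harvested, PBS-washed, resuspended in cold binding buffer with annexin V–FITC and PI, and stained 15 min in the dark at room temperature. Early apoptotic, late apoptotic and necrotic fractions quantified by flow cytometry.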

Bel-7402 [3] = assay: Induction of apoptosis in human Bel7402 cells assessed as viable cells at 10 uM after 72 hrs by Annexin V/propidium iodide staining based flow cytometric analysis (reference value: 92.4%); assay type: functional; conditions: Bel-7402, 72 h, read-out: Activity
[4] = Growth inhibition of human KB-7d cells after 8 days by methylene blue-staining based spectrophotometry; assay type: functional; conditions: KB7D, 192 h
K562/Adr = assay: Effect on P-gp expression in human K562/ADR cells up to 10 uM after 24 hrs by Western blot analysis; assay type: functional, cell-based
[5] = Growth inhibition of human KB-HU-R cells after 8 days by methylene blue-staining based spectrophotometry; assay type: functional; conditions: 192 h
Bel-7402 [6] = assay: Antiproliferative activity against human Bel7402 cells assessed as reduction in cell viability at 0.012 to 1 uM up to 10 days by fluorescence-based cell imaging method; assay type: functional
How it was run: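 Live-cell imaging (IncuCyte ZOOM) of BEL-7402 cells seeded at 1.5 × 10⁴ per well in 12-well plates. Cells treated in triplicate with a concentration gradient and imaged continuously for 10 days to build growth curves.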

Bel-7402 [7] = assay: Cell cycle arrest in human Bel7402 cells assessed as accumulation in S-phase at 0.012 to 1 uM after 24 hrs by propidium iodide staining-based flow cytometry; assay type: functional
How it was run: (§3)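 BEL-7402 cells exposed for 24 h, then fixed in 70% ethanol at −20 °C for ≥1 h. Stained with 50 μg/mL propidium iodide plus 10 μg/mL RNase A for 30 min in the dark at room temperature. DNA content read by flow cytometry on ≥1.0 × 10⁴ cells per sample.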

Bel-7402 [8] = assay: Induction of apoptosis in human Bel7402 cells assessed as late apoptotic cells at 10 uM after 72 hrs by Annexin V/propidium iodide staining based flow cytometric analysis (reference value: 3.6%); assay type: functional; how it was run: as §2
Bel-7402 [9] = assay: Induction of apoptosis in human Bel7402 cells assessed as necrotic cells at 10 uM after 72 hrs by Annexin V/propidium iodide staining based flow cytometric analysis (reference value: 0.38%); assay type: functional
Bel-7402 [10] = assay: Induction of DNA damage in human Bel7402 cells assessed as increase in CHK1 phosphorylation at Ser345 residue at 0.1 to 10 uM after 1 hr by Western blot analysis; assay type: functional, cell-based
How it was run: (§4)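 BEL-7402 cells (1.5 × 10⁵ per well, 12-well plates) exposed to compounds for 1 h. Phospho-Chk1 Ser345, phospho-Chk2 Thr68 and γH2AX detected by Western blot. Camptothecin at 1 μM served as the DNA-damage reference.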

Bel-7402 [11] = assay: Induction of apoptosis in human Bel7402 cells assessed as late apoptotic cells at 1 uM after 72 hrs by Annexin V/propidium iodide staining based flow cytometric analysis (reference value: 3.6%); assay type: functional; how it was run: as §2
Bel-7402 [12] = assay: Induction of apoptosis in human Bel7402 cells assessed as late apoptotic cells at 10 nM after 72 hrs by Annexin V/propidium iodide staining based flow cytometric analysis (reference value: 3.6%); assay type: functional; how it was run: as §2
Bel-7402 [13] = assay: Induction of DNA damage in human Bel7402 cells assessed as increase in CHK1 phosphorylation at Ser345 residue at 1 to 100 nM after 1 hr by Western blot analysis; assay type: functional, cell-based; how it was run: as §4
Bel-7402 [14] = assay: Inhibition of DNA synthesis in human Bel7402 cells assessed as BrdU incorporation at 10 nM preincubated for 1 hr followed by BrdU addition for 30 mins by FITC/propidium iodide staining based flow cytometry (reference value: 35.5%); assay type: functional; set-up: scale not given: the % may be the effect or the level left
How it was run: (§5)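 BEL-7402 cells (3 × 10⁵ per well) exposed to compounds 1 h, then labeled with 10 μM BrdU for 30 min; trypsinized, fixed in 70% ethanol at −20 °C ≥1 h, 2 N HCl 20 min, neutralized with 0.1 M borate, stained with anti-BrdU-FITC plus PI 30 min; BrdU-positive cells quantified by flow cytometry; three independent experiments, mean + SD.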

Bel-7402 [15] = assay: Cell cycle arrest in human Bel7402 cells assessed as accumulation in S-phase at 10 nM after 24 hrs by propidium iodide staining-based flow cytometry (reference value: 27.5 +/- 1%); assay type: functional; how it was run: as §3
Bel-7402 [16] = assay: Cell cycle arrest in human Bel7402 cells assessed as delay in progression of S-phase to G2-phase at 1 to 3 nM pre-treated with aphidicolin for 16 hrs followed by compound addition measured after 4 hrs by propidium iodide staining-based flow cytometric method; assay type: functional
How it was run: (§6)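 Exponentially growing cells synchronized in early S phase with 0.2 μg/mL aphidicolin for 16 h. Cells released into fresh medium with or without compound for set times. Ethanol-fixed, stained with PI/RNase, and cell cycle distribution read by flow cytometry. Representative of three independent experiments.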

Zip-177 = assay: Cell cycle arrest in human Zip-177 cells assessed as delay in progression of S-phase to G2-phase at 1 to 10 nM pre-treated with aphidicolin for 16 hrs followed by compound addition measured after 24 hrs by propidium iodide staining-based flow cytometric method; assay type: functional; how it was run: as §6
Bel-7402 [17] = assay: Inhibition of colony formation in human Bel7402 cells after 24 hrs by SRB staining-based plate colony formation assay; assay type: functional, cell-based; how it was run: as §1
L02 = assay: Antiproliferative activity against human LO2 cells assessed as reduction in viability after 72 hrs by SRB assay; assay type: cell-based; conditions: L02, 72 h
How it was run: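 Cells seeded and dosed in triplicate for 72 h. Suspension lines (HL-60, K-562, K562/ADR, HL-60/MX2) were read by MTT: 5 mg/mL MTT stock added, 4 h at 37 °C, formazan dissolved in 10% SDS/5% isobutanol/10 mM HCl, A570. Adherent lines were read by SRB: fixed with cold 10% TCA, stained with 0.4% SRB in 1% acetic acid, A540. IC50 from four-parameter logistic fit; mean of ≥3 independent experiments.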

Bel-7402 [18] = assay: Inhibition of DNA synthesis in human Bel7402 cells assessed as BrdU incorporation at 1 nM preincubated for 1 hr followed by BrdU addition for 30 mins by FITC/propidium iodide staining based flow cytometry (reference value: 35.5%); assay type: functional; set-up: scale not given: the % may be the effect or the level left; how it was run: as §5
[19] = Cytotoxicity against Sprague-Dawley rat primary neuronal cells assessed as reduction in cell viability after 24 hrs by MTT assay; assay type: cell-based
Bel-7402 [20] = assay: Induction of DNA damage in human Bel7402 cells assessed as increase in gamma-H2AX levels at 1 to 100 nM after 1 hr by Western blot analysis; assay type: functional, cell-based; how it was run: as §4

## COc1cc2c3c(c4cc(OC)c(OC)cc4c2cc1OC)[C@H](O)[C@@H]1CCCN1C3
Bel-7402 [1]
  inhibition: Active
Bel-7402 [2]
  Activity: 2.06%
Bel-7402 [3]
  viability at 10 µM: 85.1%
[4]
  GI50: 30 nM
K562/Adr
  Activity: inactive
[5]
  GI50: 30 nM
Bel-7402 [6]
  inhibition: Active
Bel-7402 [7]
  Activity: Active
Bel-7402 [8]
  Activity: 11.5%
Bel-7402 [9]
  Activity: 1.39%
Bel-7402 [10]
  Activity: inactive
Bel-7402 [11]
  Activity: 1.92%

## COc1cc2c3c(c4ccc(O)cc4c2cc1OC)CN1CCCC[C@@H]1C3
Bel-7402 [12]
  Activity: 14.2%
Bel-7402 [13]
  Activity: inactive
Bel-7402 [14]
  Activity: 5.07%
Bel-7402 [15]
  Activity: 50.3%
Bel-7402 [16]
  Activity: Active
Zip-177
  Activity: Active
Bel-7402 [17]
  inhibition: Dose-dependent effect
L02
  IC50: 2.7 nM
Bel-7402 [18]
  Activity: 28.6%
[19]
  inhibition (INH): Dose-dependent effect
Bel-7402 [20]
  Activity: inactive
